This excerpt belongs to a sample that is enriched for hits.
XiGFP reactiv: X-chromosome reactivation activator | AID 743238 | hit rate 0.055% among 360,000 | XiGFP mouse fibroblasts, % GFP-positive cells imaging, 3 d; cells co-treated with 5-aza-dC sensitizer; scaled so ellipticine positive control = 100% | activation, % at 7.58 µM;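 active = mean normalized replicate activation at least 10% and every replicate at or above 10%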;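 also: 0% = median of on-plate neutral control wells and 100% = ellipticine 6 µM median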
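material = 68-5-11 XiGFP fibroblast line | medium = DMEM plus 5-aza-dC sensitizer | schedule = 3 days compound exposure | benchmarks = positive control ellipticine, 6 µM final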
E-selectin induc: induces E-selectin expression in human endothelial cells; P16581; hit rate 0.37% among 260,000; activation, % at 7.58 µM; HUVEC E-selectin immunofluorescence imaging; normalized: neutral wells 0, TNF-alpha wells 100;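 active = mean E-selectin-positive cell signal at least 10% of the positive control, reached in at least 60% of replicates, without over 20% cell loss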
Target sequence (P16581 whole entry, looked up): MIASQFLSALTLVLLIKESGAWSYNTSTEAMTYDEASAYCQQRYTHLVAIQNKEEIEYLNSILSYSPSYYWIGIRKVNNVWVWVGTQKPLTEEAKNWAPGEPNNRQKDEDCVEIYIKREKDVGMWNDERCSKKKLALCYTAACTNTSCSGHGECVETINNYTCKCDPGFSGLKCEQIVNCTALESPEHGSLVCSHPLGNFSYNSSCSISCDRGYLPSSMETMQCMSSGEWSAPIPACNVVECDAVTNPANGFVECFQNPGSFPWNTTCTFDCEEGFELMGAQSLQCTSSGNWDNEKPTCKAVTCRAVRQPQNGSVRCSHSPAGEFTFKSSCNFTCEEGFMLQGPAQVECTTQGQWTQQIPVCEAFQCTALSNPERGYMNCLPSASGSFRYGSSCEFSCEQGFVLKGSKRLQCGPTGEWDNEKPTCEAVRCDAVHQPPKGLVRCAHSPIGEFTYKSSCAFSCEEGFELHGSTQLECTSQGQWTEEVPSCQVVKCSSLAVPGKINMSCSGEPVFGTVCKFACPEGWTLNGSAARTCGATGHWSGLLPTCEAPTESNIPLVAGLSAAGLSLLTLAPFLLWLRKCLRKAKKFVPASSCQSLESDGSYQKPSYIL
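Read-out basis: % PE-positive cells; Test system: HUVEC primary endothelial cells; Technique: immunofluorescence imaging; Dosing: single-point compound dose.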
Starred values were filed as active, the others as inactive; / = not tested or not shown.

SMILES	XiGFP reactiv	E-selectin induc
COC(=O)[C@H]1[C@H](CO)[C@H]2Cn3c(ccc(-c4ccccc4F)c3=O)[C@H]2N1Cc1ccccc1	0	0
CCN1CCc2c(sc(NC(=O)Cc3ccccc3)c2C(N)=O)C1	0	0
C[C@H](CO)N1C[C@H](C)[C@@H](CN(C)Cc2ccc(Cl)c(Cl)c2)Oc2ccc(NC(=O)Cc3ccccc3)cc2C1=O	0	20
CN(C)C(=O)C[C@@H]1CC[C@H]2[C@@H](COc3ccc(NC(=O)c4cnccn4)cc3C(=O)N2C)O1	0	0
CCc1nn(CCCC(=O)N2CCN(c3ccc(OC)cc3)CC2)c(=O)c2cc3occc3n12	0	141*
COCC(=O)N1[C@H](CO)[C@H](c2ccccc2)C12CN(C(=O)NC1CCCC1)C2	0	0
O=C(NC1CCCC1)C(c1ccc(F)cc1)N(C(=O)c1csnn1)c1ccccc1F (centres undefined)	0	/
COc1ccc(NC(=O)c2cc(S(=O)(=O)N3CCCC3)c[nH]2)cc1	0	0
Cc1noc(C)c1NC(=O)Nc1ccc2c(c1)C(=O)N([C@H](C)CO)C[C@H](C)[C@@H](CN(C)Cc1ccc(Oc3ccccc3)cc1)O2	0	1
C[C@@H]1CN([C@@H](C)CO)C(=O)Cc2cc(NS(=O)(=O)c3ccc(Cl)cc3)ccc2O[C@H]1CN(C)S(C)(=O)=O	0	-15
COC(=O)c1cc(S(=O)(=O)NCC2CCN(CCc3cccs3)CC2)c[nH]1	0	226*
CCOC(=O)c1c(NC(=O)COC(=O)c2nc(Cl)ccc2Cl)sc2c1CCC2	1	137*
C[C@@H]1CN([C@@H](C)CO)C(=O)c2cc(NC(=O)Cn3cnnn3)ccc2O[C@@H]1CN(C)C(=O)Nc1ccc2c(c1)OCO2	0	0
O=C(Nc1cccc(O)c1)c1ccc(C(F)(F)F)cc1	0	/
COC(=O)N(C)C[C@@H]1OCc2ccccc2-c2c(n(C)c3ccccc23)C(=O)N([C@@H](C)CO)C[C@H]1C	0	0
O=c1cc(-c2ccccc2)oc2ccc3ccccc3c12	1	0
Cc1ccc(-n2c(=S)sc3c(=O)n(-c4ccccc4C)c(SCC(=O)O)nc32)cc1C	0	0
N#C/C(=C/c1ccc(-c2ccccc2)o1)c1nc(-c2cccs2)cs1	77*	/
OC(COC(c1ccccc1)c1ccccc1)CN1CCOCC1 (centres undefined)	0	72*
COc1ccc(NC(=O)Nc2cccc3c2O[C@@H](CN(C)Cc2ccc(C(=O)Nc4ccccc4N)cc2)[C@@H](C)CN([C@H](C)CO)C3=O)cc1	0	-2
O=C(C[C@H]1C=C[C@@H](NC(=O)CC2CC2)[C@@H](CO)O1)NCc1ccc(Cl)cc1	0	0
CO[C@H]1CC[C@H]2CCOc3ccc(C#N)cc3C(=O)N(C)C[C@H](C)C(=O)N(C)C[C@@H]1O2	0	0
C[C@@H]1CN([C@H](C)CO)C(=O)Cc2cc(NS(=O)(=O)c3cccs3)ccc2O[C@H]1CN(C)Cc1ccc(C(=O)Nc2ccccc2N)cc1	0	-2
CC1CCC(NC(=O)COC(=O)CSc2ccc(C(N)=O)cc2[N+](=O)[O-])CC1 (centres undefined)	0	/
COCC(=O)N(C)C[C@@H]1Oc2cc(-c3ccc(F)cc3)ccc2S(=O)(=O)N([C@H](C)CO)C[C@@H]1C	-1	0
SMILES	XiGFP reactiv	E-selectin induc
C[C@H](CO)N1C[C@H](C)[C@H](CN(C)Cc2ccc(Cl)c(Cl)c2)Oc2c(NC(=O)NC3CCCCC3)cccc2C1=O	0	/
CN(C)c1ccc(/C=N/NC(=O)c2ccc3nc[nH]c3c2)cc1	0	1
O=C(Cn1cncn1)c1ccc(Cl)cc1	0	0
CCOC(=O)c1nn(-c2ccc3ccccc3c2)cc1O	17*	0
CC(NC(=O)COC(=O)CCc1nc2ccccc2c(=O)[nH]1)c1ccccc1 (centres undefined)	0	49*
O=c1c2ccccc2nnn1Cc1ccc2ccccc2c1	73*	4
O=C(C1CC1)N1CC[C@@H]2[C@H](CO)Nc3ccc(C#Cc4ccc(F)cc4)cc3[C@@H]21	1	34*
O=C(CN(CC1CCCO1)C(=O)CNS(=O)(=O)c1ccc(F)cc1)NCc1ccc(F)cc1 (centres undefined)	0	/
C[C@H](CO)N1C[C@H](C)[C@@H](CN(C)Cc2ccc3c(c2)OCO3)Oc2c(NC(=O)CCC(F)(F)F)cccc2C1=O	0	/
Cc1noc(C)c1S(=O)(=O)Nc1ccc2c(c1)C(=O)N([C@@H](C)CO)C[C@@H](C)[C@H](CN(C)Cc1ccc3c(c1)OCO3)OCCCC[C@@H](C)O2	0	0
CCCC(=O)NC(=S)N1CCN(c2ccc([N+](=O)[O-])cc2)CC1	0	/
C[C@H]1CN([C@@H](C)CO)C(=O)c2cccc(NS(=O)(=O)c3ccc(F)cc3)c2O[C@@H]1CN(C)S(=O)(=O)c1cccs1	-1	11
C[C@@H]1CN([C@@H](C)CO)C(=O)c2cccc(NC(=O)c3ccc(-c4nccs4)cc3)c2O[C@@H]1CN(C)Cc1ccc(Cl)c(Cl)c1	-1	32*
COc1cc(/C=C/C(=O)c2ccc([N+](=O)[O-])o2)ccc1O	21*	0
O=S(=O)(c1cccc(F)c1)N1CC[C@@H]2[C@@H](CO)Nc3ccc(-c4cccc(F)c4)cc3[C@@H]21	0	1
COc1ccc2[nH]c(=O)cc(C(=O)O)c2c1	0	4
COc1ccc(S(=O)(=O)N(C)C[C@H]2Oc3ccc(NC(=O)Nc4ccc5c(c4)OCO5)cc3CC(=O)N([C@H](C)CO)C[C@@H]2C)cc1	0	429*
O=[N+]([O-])c1ccc(Sc2cccc[n+]2[O-])c2nonc12	59*	0
COc1ccc(S(=O)(=O)N(C)C[C@H]2Oc3ccc(NC(=O)c4ccncc4)cc3C(=O)N([C@@H](C)CO)C[C@@H]2C)cc1	0	47*
O=C(C[C@H]1CC[C@@H]2[C@H](COC[C@H](O)CN2CC2CCOCC2)O1)N1CCOCC1	0	0
COc1cc2c3nnc(-c4ccccc4)c-3cn(Cc3ccccc3F)c2cc1OC	97*	/
COc1ccc(C(=O)N2CC(=O)Nc3ccc(C)cc3C2c2ccccc2)cc1 (centres undefined)	0	0
C[C@@H]1CCCCO[C@@H](CN(C)C(=O)Nc2ccc(F)cc2)[C@H](C)CN([C@H](C)CO)C(=O)c2cc(NC(=O)CCC(F)(F)F)ccc2O1	0	/
COc1ccc(NC(=O)N(C)C[C@H]2Oc3c(NC(=O)Nc4cccc5ccccc45)cccc3C(=O)N([C@@H](C)CO)C[C@@H]2C)cc1	-1	1
COc1cccc(NC(=O)N2C[C@H](O)COC[C@H]3O[C@@H](CC(=O)NC4Cc5ccccc5C4)CC[C@@H]32)c1	0	0
O=C(c1ccccc1[N+](=O)[O-])N1CCN(c2ccc(N3CCOCC3)nn2)CC1	0	58*
C[C@@H]1CCCCO[C@H](CN(C)C(=O)NC2CCCCC2)[C@@H](C)CN([C@H](C)CO)C(=O)c2cc(NC(=O)NC3CCCCC3)ccc2O1	0	0
C[C@@H]1CN([C@@H](C)CO)C(=O)Cc2cc(NS(=O)(=O)c3ccc(F)cc3)ccc2O[C@H]1CN(C)S(=O)(=O)c1ccc(Cl)cc1	0	34*
COc1cc(C(=O)NC(C)c2cc(C)ccc2C)ccc1OCC(=O)N1CCOCC1 (centres undefined)	0	144*

Assay outcomes (PubChem)
